Results published in ChEMBL document CHEMBL4257565, “A phenotypic approach to the discovery of compounds that promote non-amyloidogenic processing of the amyloid precursor protein: Toward a new profile of indirect β-secretase inhibitors” (Eur J Med Chem, 2018).

Columns and labels:
Type in all cases: cell-based
Beta-secretase 1 [1] = biological target: T1, Beta-secretase 1 (Homo sapiens, UniProt P56817); test: Inhibition of BACE1 in human SH-SY5Y cells harboring wild type APP695 assessed as reduction in amyloid beta (1 to 40) level after 24 hrs by ELISA method
T1 sequence (P56817 whole entry): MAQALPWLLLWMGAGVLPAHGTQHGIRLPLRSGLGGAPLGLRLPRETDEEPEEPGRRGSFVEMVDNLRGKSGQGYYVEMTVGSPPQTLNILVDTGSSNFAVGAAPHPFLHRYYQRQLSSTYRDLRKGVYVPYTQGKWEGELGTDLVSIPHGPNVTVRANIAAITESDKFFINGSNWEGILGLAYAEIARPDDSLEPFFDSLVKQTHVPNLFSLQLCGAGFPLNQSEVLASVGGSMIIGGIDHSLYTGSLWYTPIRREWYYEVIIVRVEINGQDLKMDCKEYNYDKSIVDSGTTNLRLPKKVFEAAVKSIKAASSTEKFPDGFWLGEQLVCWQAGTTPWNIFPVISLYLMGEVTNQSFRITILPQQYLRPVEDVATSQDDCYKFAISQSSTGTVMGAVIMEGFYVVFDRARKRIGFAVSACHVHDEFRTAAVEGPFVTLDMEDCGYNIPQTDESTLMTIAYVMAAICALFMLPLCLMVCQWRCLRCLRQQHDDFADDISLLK
Summary of the method: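 Aβ1-40 and Aβ1-42 levels were measured by ELISA in APPwt-expressing SH-SY5Y cells after compound treatment.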

Beta-secretase 1 [2] = biological target: T1, Beta-secretase 1; test: Inhibition of BACE1 in human SH-SY5Y cells harboring wild type APP695 assessed as increase in AICD level at 3 uM by Western blot method relative to chloroquine
Summary of the method: (§1)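 APP C-terminal fragments (αCTFs and AICD) were detected by Western blot and scored as band intensity. Compounds were tested at 1, 3 and 10 µM.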

Beta-secretase 1 [3] = biological target: T1, Beta-secretase 1; test: Inhibition of BACE1 in human SH-SY5Y cells harboring wild type APP695 assessed as increase in alphaCTF level at 3 uM by Western blot method relative to chloroquine; summary of the method: as §1
Beta-secretase 1 [4] = biological target: T1, Beta-secretase 1; test: Inhibition of BACE1 in human SH-SY5Y cells harboring wild type APP695 assessed as increase in AICD level at 3 uM by Western blot method relative to untreated control; summary of the method: as §1
Beta-secretase 1 [5] = biological target: T1, Beta-secretase 1; test: Inhibition of BACE1 in human SH-SY5Y cells harboring wild type APP695 assessed as increase in alphaCTF level at 3 uM by Western blot method relative to untreated control; summary of the method: as §1

Row | SMILES | IC50 (Beta-secretase 1 [1]) | fold change (FC) (Beta-secretase 1 [2]) | fold change (FC) (Beta-secretase 1 [3]) | fold change (FC) (Beta-secretase 1 [4]) | fold change (FC) (Beta-secretase 1 [5])
1 | CN(C)Cc1ccc(-c2ccc(NCCCN3CCCCC3)c(OCCN3CCCCC3)c2)cc1 | 1500 nM | 2.5 | 2.1 | – | –
2 | c1cc(-c2ccc(NCCCN3CCCCC3)c(OCCN3CCCCC3)c2)ccc1CN1CCCCC1 | 2100 nM | 2.5 | 2.6 | – | –
3 | CN(C)Cc1ccccc1-c1ccc(NCCN2CCCCC2)c(OCCCN2CCCCC2)c1 | 2000 nM | 3.4 | 4.5 | – | –
4 | CN(C)Cc1ccn(-c2ccc(NCCCN3CCCCC3)c(OCCN3CCCCC3)c2)c1 | 5000 nM | 2 | 3.6 | – | –
5 | Oc1c(CN2CCCC2)cc(Nc2ccnc3cc(Cl)ccc23)cc1CN1CCCC1 | 5100 nM | 2.5 | 2.1 | – | –
6 | CN(C)Cc1ccccc1-c1cccc(OCCN2CCCCC2)c1 | 1500 nM | 0.7 | 0.6 | – | –
7 | CN(C)Cc1ccccc1-c1ccc(NCCCN2CCCCC2)c(OCCCN2CCCCC2)c1 | 2100 nM | 5.1 | 4.5 | 30 | 50
8 | c1cc(CN2CCCCC2)cc(-c2ccc(NCCCN3CCCCC3)c(OCCN3CCCCC3)c2)c1 | 4300 nM | 2.6 | 3.3 | – | –
9 | CN(C)Cc1ccccc1-c1ccc(NCCCCN2CCCCC2)c(OCCN2CCCCC2)c1 | 1700 nM | 3 | 4.2 | – | –
10 | CC(C)CN(CCCN1CCN(CCCNc2nc3ccccc3[nH]2)CC1)CC(C)C | 1700 nM | 1.8 | 1.3 | – | –
